Data reported in ChEMBL document CHEMBL1144813, “4'-Methyl-4,5'-bithiazole-based correctors of defective delta F508-CFTR cellular processing” (Bioorg Med Chem Lett, 2008).
The source made the active and inactive calls. The calls are words filed in the database; no cut-off is given here.

Experiments:
Type in all cases: cell-based
[1] = test system: Cystic fibrosis transmembrane conductance regulator (Homo sapiens), P13569 [F508del]; assay: Corrector activity at human CFTR deltaF508 mutant expressed in FRT cells assessed as iodide influx at 25 uM
In short: (§1)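 FRT epithelial cells stably co-expressing human ΔF508-CFTR and halide sensor YFP-H148Q/I152L; grown 24 h at 37°C, then 20 h with compound. PBS wash, then forskolin 20 μM plus genistein 50 μM for 20 min. Fluorescence read 2 s baseline, then 12 s after iodide-substituted PBS addition; influx rate from exponential fit of final 11.5 s, normalized to initial fluorescence; DMSO vehicle negative control.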

[2] = molecular target: Cystic fibrosis transmembrane conductance regulator (Homo sapiens, UniProt P13569, F508DEL); assay: Corrector activity at human CFTR deltaF508 mutant expressed in FRT cells assessed as iodide influx; conditions: read-out: Kd; in short: as §1
[3] = test system: Cystic fibrosis transmembrane conductance regulator (Homo sapiens), P13569 [F508del]; assay: Corrector activity at human CFTR deltaF508 mutant expressed in FRT cells assessed as iodide influx at 10 uM; in short: as §1

Chain of Cystic fibrosis transmembrane conductance regulator (Homo sapiens), P13569 [F508del] (P13569 as listed by the source): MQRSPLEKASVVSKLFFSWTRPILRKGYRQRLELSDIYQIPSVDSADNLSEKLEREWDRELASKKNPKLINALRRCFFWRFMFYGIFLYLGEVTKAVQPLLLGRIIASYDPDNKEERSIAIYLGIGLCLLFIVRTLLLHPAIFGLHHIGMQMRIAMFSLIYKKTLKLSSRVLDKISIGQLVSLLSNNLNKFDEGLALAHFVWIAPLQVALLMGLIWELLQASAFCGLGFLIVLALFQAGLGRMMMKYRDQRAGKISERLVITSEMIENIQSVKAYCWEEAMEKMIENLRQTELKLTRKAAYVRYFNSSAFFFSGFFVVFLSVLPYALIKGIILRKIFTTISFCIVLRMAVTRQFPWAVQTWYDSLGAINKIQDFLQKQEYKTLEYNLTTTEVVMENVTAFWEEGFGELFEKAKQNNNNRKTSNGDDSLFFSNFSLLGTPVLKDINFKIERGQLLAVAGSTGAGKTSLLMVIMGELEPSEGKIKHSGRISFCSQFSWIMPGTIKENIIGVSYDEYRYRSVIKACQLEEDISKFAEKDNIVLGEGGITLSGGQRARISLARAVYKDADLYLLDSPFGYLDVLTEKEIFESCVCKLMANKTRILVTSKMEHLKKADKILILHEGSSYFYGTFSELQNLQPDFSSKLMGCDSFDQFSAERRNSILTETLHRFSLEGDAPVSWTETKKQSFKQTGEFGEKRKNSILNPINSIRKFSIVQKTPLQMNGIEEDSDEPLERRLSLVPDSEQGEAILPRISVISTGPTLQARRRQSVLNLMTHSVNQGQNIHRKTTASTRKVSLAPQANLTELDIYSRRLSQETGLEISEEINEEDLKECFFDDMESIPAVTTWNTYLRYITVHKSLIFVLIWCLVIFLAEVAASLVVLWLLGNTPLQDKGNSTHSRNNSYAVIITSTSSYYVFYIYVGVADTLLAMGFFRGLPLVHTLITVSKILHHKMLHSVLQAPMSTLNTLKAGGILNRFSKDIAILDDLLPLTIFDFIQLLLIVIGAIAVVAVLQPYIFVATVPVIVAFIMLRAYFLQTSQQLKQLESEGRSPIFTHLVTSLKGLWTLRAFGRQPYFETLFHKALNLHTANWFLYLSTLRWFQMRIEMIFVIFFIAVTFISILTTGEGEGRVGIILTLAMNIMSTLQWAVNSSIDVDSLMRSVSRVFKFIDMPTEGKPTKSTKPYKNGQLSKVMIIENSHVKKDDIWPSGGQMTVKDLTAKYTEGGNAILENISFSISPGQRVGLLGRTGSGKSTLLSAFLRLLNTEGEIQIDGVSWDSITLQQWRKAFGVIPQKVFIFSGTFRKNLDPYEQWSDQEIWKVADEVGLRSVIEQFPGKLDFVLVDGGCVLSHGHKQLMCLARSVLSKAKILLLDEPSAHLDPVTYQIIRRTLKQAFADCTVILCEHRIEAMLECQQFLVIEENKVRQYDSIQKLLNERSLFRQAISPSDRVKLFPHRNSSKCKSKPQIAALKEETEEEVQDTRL
Chain of Cystic fibrosis transmembrane conductance regulator (P13569 as listed by the source): as above

Activity [1]	EC50 [2] [nM]	Activity [3]	SMILES
Active	900	Active	COc1ccc(Cl)cc1Nc1nc(-c2sc(NC(=O)c3ccccc3)nc2C)cs1
–	1100	–	COc1ccc(OC)c(Nc2nc(-c3sc(NC(=O)c4ccc(Cl)cc4)nc3C)cs2)c1
–	1100	–	CCCCCCC(=O)Nc1nc(C)c(-c2csc(Nc3cc(OC)ccc3OC)n2)s1
–	700	–	COc1ccc(Cl)cc1Nc1nc(-c2sc(NC(=O)C(C)(C)C)nc2C)cs1

The next lines start with the compound.

SMILES	Activity [1]	EC50 [2] [nM]	Activity [3]
Cc1ccc(Nc2nc(-c3sc(NC(=O)c4ccc(Cl)cc4)nc3C)cs2)cc1	–	1100	–
Cc1nc(NC(=O)c2ccccc2)sc1-c1csc(Nc2cccc(Cl)c2Cl)n1	Active	–	Active
COc1c(Cl)cccc1Nc1nc(-c2sc(NC(=O)c3ccccc3)nc2C)cs1	Active	–	Active
Cc1nc(NC(=O)c2ccc([N+](=O)[O-])cc2)sc1-c1csc(Nc2ccc(Cl)cc2)n1	–	800	–
Cc1nc(NC(=O)c2ccc(Cl)cc2)sc1-c1csc(Nc2ccc(Cl)cc2)n1	–	1100	–
CCOc1ccccc1Nc1nc(-c2sc(NC(=O)C(C)(C)C)nc2C)cs1	–	800	–
